Measurements from ChEMBL document CHEMBL1649122, “Abc1p is a multidrug efflux transporter that tips the balance in favor of innate azole resistance in Candida krusei” (2009).
≈ marks a conversion by molar mass, not a printed value. Calls of active or inactive are those of the source. The rule behind the calls is not given here. *1 amine or outer side, *2 acyl side, *3 side chain or, on linkers, in order; H or OH if unused. Where a SMILES comes first, the peptide text is derived from it. [ ]: non-standard residue; d: D form. X1 = CC[C@@H](C)[C@@H](O[*:1])C(=O)[*:2]; NMeVal(β-OH) = CN[C@H](C(=O)O)C(C)(C)O; NMeF = CN[C@@H](Cc1ccccc1)C(=O)O; aIle = CC[C@@H](C)[C@H](N)C(=O)O; NMeV = CN[C@H](C(=O)O)C(C)C

Legend:
[1] = target: ATP binding cassette transporter Abc1p (Issatchenkia orientalis) (UniProt Q09GQ4); experiment: Inhibition of Candida krusei ABC1 expressed in Saccharomyces cerevisiae isolate ADdelta at 131 nM; conditions: Pichia kudriavzevii
Outline: (§1)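 Agarose disk-diffusion test of S. cerevisiae AD overexpressing C. krusei Abc1p, with the parent AD strain as comparison. Cells were pregrown from YPD overnight into CSM to mid-log at 30°C. They were seeded at OD600 0.008 in CSM with 0.6% agarose, overlaid on CSM agar (pH 7.0). Paper disks carrying set nmol amounts of xenobiotic were applied, and plates were incubated at 30°C for 48 h before reading growth inhibition zones.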

[2] = target: ATP binding cassette transporter Abc1p (Issatchenkia orientalis) (UniProt Q09GQ4); experiment: Inhibition of Candida krusei ABC1 expressed in Saccharomyces cerevisiae isolate ADdelta at 8 nM; conditions: Pichia kudriavzevii
[3] = target: ATP binding cassette transporter Abc1p (Issatchenkia orientalis) (UniProt Q09GQ4); experiment: Inhibition of Candida krusei ABC1 expressed in Saccharomyces cerevisiae isolate ADdelta at 0.37 nM; conditions: Pichia kudriavzevii
[4] = target: ATP binding cassette transporter Abc1p (Issatchenkia orientalis) (UniProt Q09GQ4); experiment: Inhibition of Candida krusei ABC1 expressed in Saccharomyces cerevisiae isolate ADdelta at 87 nM; conditions: Pichia kudriavzevii; outline: as §1
[5] = target: ATP binding cassette transporter Abc1p (Issatchenkia orientalis) (UniProt Q09GQ4); experiment: Inhibition of Candida krusei ABC1 expressed in Saccharomyces cerevisiae isolate ADdelta at 2.5 uM; conditions: Pichia kudriavzevii; outline: as §1
[6] = target: ATP binding cassette transporter Abc1p (Issatchenkia orientalis) (UniProt Q09GQ4); experiment: Inhibition of Candida krusei ABC1 expressed in Saccharomyces cerevisiae isolate ADdelta at 19 nM; conditions: Pichia kudriavzevii; outline: as §1
[7] = target: ATP binding cassette transporter Abc1p (Issatchenkia orientalis) (UniProt Q09GQ4); experiment: Inhibition of Candida krusei ABC1 expressed in Saccharomyces cerevisiae isolate ADdelta at 4 nM; conditions: Pichia kudriavzevii
[8] = target: ATP binding cassette transporter Abc1p (Issatchenkia orientalis) (UniProt Q09GQ4); experiment: Inhibition of Candida krusei ABC1 expressed in Saccharomyces cerevisiae isolate ADdelta at 7 nM; conditions: Pichia kudriavzevii
Pichia kudriavzevii [9] = experiment: Antimicrobial activity against Candida krusei B2399 after 48 hrs by liquid microdilution assay; type: functional; conditions: B2399, 48 h
Outline: (§2)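 Liquid broth microdilution susceptibility assay in CSM medium at pH 7.0, which was also the medium used for the expression studies. Fungal strains were maintained in YPD. The S. cerevisiae test strains carry C. krusei ABC1 or fungal ERG11 alleles integrated at the chromosomal PDR5 locus.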

Pichia kudriavzevii [10] = experiment: Antimicrobial activity against Candida krusei IFO0011 after 48 hrs by liquid microdilution assay; type: functional; conditions: IFO0011, 48 h; outline: as §2
Pichia kudriavzevii [11] = experiment: Antimicrobial activity against Candida krusei NZCDC 89.021 after 48 hrs by liquid microdilution assay; type: functional; conditions: NZCDC 89.021, 48 h; outline: as §2
Pichia kudriavzevii [12] = experiment: Antimicrobial activity against Candida krusei NZCDC 89.102 after 48 hrs by liquid microdilution assay; type: functional; conditions: NZCDC 89.102, 48 h; outline: as §2
Pichia kudriavzevii [13] = experiment: Antimicrobial activity against Candida krusei NZCDC 89.221 after 48 hrs by liquid microdilution assay; type: functional; conditions: NZCDC 89.221, 48 h; outline: as §2
Pichia kudriavzevii [14] = experiment: Antimicrobial activity against Candida krusei NZCDC 90.147 after 48 hrs by liquid microdilution assay; type: functional; conditions: NZCDC 90.147, 48 h; outline: as §2
Pichia kudriavzevii [15] = experiment: Antimicrobial activity against Candida krusei B2399 after 48 hrs by CLSI method; type: functional; conditions: B2399, 48 h
Outline: (§3)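 Azole MICs were determined by the CLSI M27-A2 broth microdilution reference method. They were interpreted against the CLSI breakpoints. Strains were maintained in YPD medium (1% yeast extract, 2% peptone, 2% glucose).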

Pichia kudriavzevii [16] = experiment: Antimicrobial activity against Candida krusei IFO0011 after 48 hrs by CLSI method; type: functional; conditions: IFO0011, 48 h; outline: as §3
Pichia kudriavzevii [17] = experiment: Antimicrobial activity against Candida krusei NZCDC 89.021 after 48 hrs by CLSI method; type: functional; conditions: NZCDC 89.021, 48 h; outline: as §3
Pichia kudriavzevii [18] = experiment: Antimicrobial activity against Candida krusei NZCDC 89.102 after 48 hrs by CLSI method; type: functional; outline: as §3
Pichia kudriavzevii [19] = experiment: Antimicrobial activity against Candida krusei NZCDC 89.221 after 48 hrs by CLSI method; type: functional; outline: as §3
Pichia kudriavzevii [20] = experiment: Antimicrobial activity against Candida krusei NZCDC 90.147 after 48 hrs by CLSI method; type: functional; outline: as §3
Saccharomyces cerevisiae [21] = experiment: Antimicrobial activity against Saccharomyces cerevisiae isolate ADdelta overexpressing Abc1p after 48 hrs by liquid microdilution assay; type: functional; outline: as §2
Saccharomyces cerevisiae [22] = experiment: Antimicrobial activity against Saccharomyces cerevisiae isolate ADdelta overexpressing Saccharomyces cerevisiae ERG11 after 48 hrs by liquid microdilution assay; type: functional; outline: as §2
Saccharomyces cerevisiae [23] = experiment: Antimicrobial activity against Saccharomyces cerevisiae isolate ADdelta overexpressing Candida albicans ERG11A after 48 hrs by liquid microdilution assay; type: functional; outline: as §2
Saccharomyces cerevisiae [24] = experiment: Antimicrobial activity against Saccharomyces cerevisiae isolate AD overexpressing Candida krusei ERG11C after 48 hrs by liquid microdilution assay; type: functional; outline: as §2
Saccharomyces cerevisiae [25] = experiment: Antimicrobial activity against Saccharomyces cerevisiae isolate ADdelta overexpressing Candida krusei ERG11g after 48 hrs by liquid microdilution assay; type: functional; outline: as §2
Saccharomyces cerevisiae [26] = experiment: Fold resistant, ratio of MIC for Saccharomyces cerevisiae isolate ADdelta overexpressing Saccharomyces cerevisiae ERG11 to MIC for Saccharomyces cerevisiae isolate ADdelta overexpressing Abc1p; type: functional
Outline: (§4)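 Fold resistance is the ratio of azole MICs between S. cerevisiae overexpressing strains. The MICs were measured by liquid broth microdilution in CSM medium at pH 7.0. The ERG11 or ABC1 constructs are integrated at the PDR5 locus.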

Saccharomyces cerevisiae [27] = experiment: Fold resistant, ratio of MIC for Saccharomyces cerevisiae isolate ADdelta overexpressing Candida albicans ERG11A to MIC for Saccharomyces cerevisiae isolate ADdelta overexpressing Abc1p; type: functional; outline: as §4
Saccharomyces cerevisiae [28] = experiment: Fold resistant, ratio of MIC for Saccharomyces cerevisiae isolate ADdelta overexpressing Candida krusei ERG11C to MIC for Saccharomyces cerevisiae isolate ADdelta overexpressing Abc1p; type: functional; outline: as §4
Saccharomyces cerevisiae [29] = experiment: Fold resistant, ratio of MIC for Saccharomyces cerevisiae isolate ADdelta overexpressing Candida krusei ERG11g to MIC for Saccharomyces cerevisiae isolate ADdelta overexpressing Abc1p; type: functional; outline: as §4
[30] = target: ATP binding cassette transporter Abc1p (Issatchenkia orientalis) (UniProt Q09GQ4); experiment: Inhibition of Candida krusei ABC1 expressed in Saccharomyces cerevisiae isolate ADdelta at 23 nM; conditions: Pichia kudriavzevii
Pichia kudriavzevii [31] = experiment: Increase in ERG11 mRNA expression in Candida krusei B2399 at MIC concentration after 1 hr by hot-phenol extraction based Northern blotting; type: functional, organism-based
Outline: (§5)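 Northern blot. Logarithmically grown C. krusei B2399 was exposed to azoles for 60 min (FLC 1x MIC; VRC, MCZ, ITC 2x MIC) or to FLC at 1x MIC over a time course. About 100 OD units of cells were harvested. Total RNA was extracted with hot phenol, and 10 µg was run on 1.2% denaturing agarose. Blots were probed with radiolabelled ABC1 or ERG11, with ACT1 as internal control.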

Pichia kudriavzevii [32] = experiment: Increase in ERG11 mRNA expression in Candida krusei B2399 at > 200 ug/ml after up to 320 mins by hot-phenol extraction based Northern blotting; type: functional, organism-based; outline: as §5
Pichia kudriavzevii [33] = experiment: Increase in ABC1 mRNA expression in Candida krusei B2399 at MIC concentration after 320 mins by hot-phenol extraction based Northern blotting; type: functional, organism-based; outline: as §5
Pichia kudriavzevii [34] = experiment: Increase in ERG11 mRNA expression in Candida krusei B2400 at MIC concentration after 80 mins by hot-phenol extraction based Northern blotting; type: functional, organism-based
[35] = target: ATP binding cassette transporter Abc1p (Issatchenkia orientalis) (UniProt Q09GQ4); experiment: Inhibition of Candida krusei B2399 Abc1p assessed as fractional inhibitory concentration index at 2.5 ug/ml after 48 hrs by checkerboard susceptibility assay; conditions: Pichia kudriavzevii
Outline: (§6)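 Checkerboard susceptibility assay combining the Abc1p inhibitor with FLC or ITC. MICs were determined at various inhibitor concentrations. The fractional inhibitory concentration index was calculated for each combination.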

[36] = target: ATP binding cassette transporter Abc1p (Issatchenkia orientalis) (UniProt Q09GQ4); experiment: Inhibition of Candida krusei […] expressed in Saccharomyces cerevisiae isolate ADdelta assessed as fractional inhibitory concentration index at 2.5 ug/ml after 48 hrs by checkerboard susceptibility assay; conditions: Pichia kudriavzevii; outline: as §6

Compound: COC(=O)c1ccccc1-c1c2ccc(=N)cc-2oc2cc(N)ccc12
- Activity [1]: Active

Compound: CO[C@@H]1C[C@@H](C[C@H]2CC[C@H](C)[C@H]([C@@H](C)C(=O)O)O2)O[C@]2(O[C@](C)([C@H]3CC[C@@](C)([C@@H]4O[C@@H]([C@H]5O[C@@](O)(CO)[C@H](C)C[C@@H]5C)C[C@@H]4C)O3)C[C@H]2C)[C@@H]1C
- Activity [2]: Active

Compound: C[C@@H]1C[C@@H]([C@H](O)CC2CC(=O)NC(=O)C2)C(=O)[C@@H](C)C1
- Activity [3]: Active

Compound: C[C@@H]1[C@H](O)[C@@H](C)/C=C/C=C/C=C/C=C/C=C/C=C/C=C/[C@H](O[C@@H]2O[C@H](C)[C@@H](O)[C@H](N)[C@@H]2O)C[C@@H]2O[C@](O)(C[C@@H](O)C[C@@H](O)[C@H](O)CC[C@@H](O)C[C@@H](O)CC(=O)O[C@H]1C)C[C@H](O)[C@H]2C(=O)O
- Activity [4]: inactive

Compound: C[C@H]1c2cccc(O)c2C(=O)C2=C(O)[C@]3(O)C(=O)C(C(N)=O)=C(O)[C@@H](N(C)C)[C@@H]3[C@@H](O)[C@@H]21
- Activity [5]: inactive

Compound: Nc1nc(=O)[nH]cc1F
- Activity [6]: inactive

Compound: O=[N+]([O-])c1cc[n+]([O-])c2ccccc12
- Activity [7]: inactive

Compound: CC[C@@H](C)[C@@H]1NC(=O)[C@@H]2CCCN2C(=O)[C@H](Cc2ccccc2)N(C)C(=O)[C@H](Cc2ccccc2)NC(=O)[C@H](C(C)C)N(C)C(=O)[C@@H]([C@H](C)CC)OC(=O)[C@H](C(C)(C)O)N(C)C(=O)[C@H](CC(C)C)NC(=O)[C@H](C(C)C)N(C)C1=O (cyclo(F[NMeF]P[aIle][NMeV]L[NMeVal(β-OH)][X1][NMeV]))
- Activity [8]: inactive

Compound: OC(Cn1cncn1)(Cn1cncn1)c1ccc(F)cc1F [FLUCONAZOLE]
- MIC (Pichia kudriavzevii [9]): 256 µg/mL (≈ 836 µM)
- MIC (Pichia kudriavzevii [10]): 256 µg/mL (≈ 836 µM)
- MIC (Pichia kudriavzevii [11]): 256 µg/mL (≈ 836 µM)
- MIC (Pichia kudriavzevii [12]): 256 µg/mL (≈ 836 µM)
- MIC (Pichia kudriavzevii [13]): 256 µg/mL (≈ 836 µM)
- MIC (Pichia kudriavzevii [14]): 256 µg/mL (≈ 836 µM)
- MIC (Pichia kudriavzevii [15]): 32 µg/mL (≈ 104 µM)
- MIC (Pichia kudriavzevii [16]): 128 µg/mL (≈ 418 µM)
- MIC (Pichia kudriavzevii [17]): 32 µg/mL (≈ 104 µM)
- MIC (Pichia kudriavzevii [18]): 32 µg/mL (≈ 104 µM)
- MIC (Pichia kudriavzevii [19]): 32 µg/mL (≈ 104 µM)
- MIC (Pichia kudriavzevii [20]): 128 µg/mL (≈ 418 µM)
- MIC (Saccharomyces cerevisiae [21]): 0.5 µg/mL (≈ 1.63 µM)
- MIC (Saccharomyces cerevisiae [22]): 2 µg/mL (≈ 6.53 µM)
- MIC (Saccharomyces cerevisiae [23]): 2 µg/mL (≈ 6.53 µM)
- MIC (Saccharomyces cerevisiae [24]): 4 µg/mL (≈ 13.1 µM)
- MIC (Saccharomyces cerevisiae [25]): 64 µg/mL (≈ 209 µM)
- ratio (Saccharomyces cerevisiae [26]): 4
- ratio (Saccharomyces cerevisiae [27]): 4
- ratio (Saccharomyces cerevisiae [28]): 8
- ratio (Saccharomyces cerevisiae [29]): 128
- Activity [30]: inactive
- Activity (Pichia kudriavzevii [31]): Active
- Activity (Pichia kudriavzevii [32]): inactive
- Activity (Pichia kudriavzevii [33]): Active
- Activity (Pichia kudriavzevii [34]): Active
- fractional inhibitory concentration index (FICI) [35]: 0.35
- fractional inhibitory concentration index (FICI) [36]: 0.112
